ChEMBL document CHEMBL1123282, “Antiinflammatory activity of substituted 6-hydroxypyrimido[2,1-f]purine-2,4,8(1H,3H,9H)-triones. Atypical nonsteroidal antiinflammatory agents” (J Med Chem, 1986)
Where “and” joins values, the source holds several entries; their conditions need not be identical. Equal values may be shown once.

Assays:
[1] = biological target: T1, Polyunsaturated fatty acid 5-lipoxygenase (Rattus norvegicus) (UniProt P12527); assay: In vitro inhibitory activity against Lipoxygenase in rat neutrophils at a dose of 50 uM
T1 sequence (whole entry): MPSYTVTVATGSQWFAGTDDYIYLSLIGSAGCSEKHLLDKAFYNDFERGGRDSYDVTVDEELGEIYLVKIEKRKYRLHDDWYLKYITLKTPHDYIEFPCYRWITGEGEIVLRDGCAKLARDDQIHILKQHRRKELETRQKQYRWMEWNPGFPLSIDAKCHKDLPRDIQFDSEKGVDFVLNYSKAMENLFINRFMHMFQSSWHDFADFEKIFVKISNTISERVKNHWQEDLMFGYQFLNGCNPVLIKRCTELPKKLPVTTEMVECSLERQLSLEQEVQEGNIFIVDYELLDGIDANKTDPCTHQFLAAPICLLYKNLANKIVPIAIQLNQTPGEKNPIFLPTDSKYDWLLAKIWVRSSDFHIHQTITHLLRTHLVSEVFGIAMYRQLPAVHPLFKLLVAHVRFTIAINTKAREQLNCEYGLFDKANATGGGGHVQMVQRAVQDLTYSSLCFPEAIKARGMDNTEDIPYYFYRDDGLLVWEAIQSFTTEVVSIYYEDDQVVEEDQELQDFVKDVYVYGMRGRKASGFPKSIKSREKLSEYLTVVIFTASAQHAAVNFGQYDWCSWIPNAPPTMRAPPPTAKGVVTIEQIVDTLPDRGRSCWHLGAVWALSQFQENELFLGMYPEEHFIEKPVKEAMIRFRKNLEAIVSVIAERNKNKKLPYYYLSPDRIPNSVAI
How it was run: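 Neutrophils come from the 4 h pleural exudate of male Wistar-Lewis rats given iv BSA plus intrapleural rabbit anti-BSA IgG. Cells are washed, red cells lysed with NH4Cl, and resuspended at about 5×10^6 cells/0.1 mL in Tris pH 7.4 with NaCl and 1 mM CaCl2. Cells are preincubated with compound 4 min at room temperature.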

[2] = biological target: Cyclooxygenase (Rattus norvegicus) (UniProt P35355+Q63921); assay: In vitro inhibitory activity against Prostaglandin G/H synthase in rat neutrophils at a dose of 50 uM
[3] = species: Rattus norvegicus; assay: Antiinflammatory activity by immune response to collagen II antigen in rats antibody titer was determined by passive hemagglutinination; format: functional
How it was run: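 In rats with bovine type II collagen/incomplete Freund's adjuvant arthritis, the antibody response to collagen II was titred by passive hemagglutination. The delayed-type hypersensitivity component, ear thickness 24 h after intrapinna antigen, was read at day 21.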

[4] = test system: Rattus norvegicus; assay: Antiinflammatory activity against collagen II arthritis in rats, activity % inhibition in noninjected paw edema; format: functional; set-up: concentration or dose not given beside the values
How it was run: (§1)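 Rats immunised with bovine articular-cartilage type II collagen (dissolved in 0.01 M AcOH for 24 h at 4 °C, dialysed against saline) mixed in equal volume with incomplete Freund's adjuvant. Paws were examined weekly for 7 weeks. An animal counted as arthritic at Δ paw volume ≥8.0 (injected paw) or ≥4.0 (noninjected paw). Bone lesions were scored on lateral-projection foot radiographs. 16 rats/group.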

[5] = test system: Rattus norvegicus; assay: Tested in vivo for antiinflammatory activity against chronic adjuvant arthritic rat by prophylactic inhibition 2 degree paw after peroral administration of 9 mg/kg of dose; format: functional; details: route oral
How it was run: (§2)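 Prophylactic regimen, rats. Adjuvant is heat-killed Mycobacterium tuberculosis ground to a fine powder in paraffin oil (6 mg/mL); 0.1 mL is injected into the left hind paw. Oral drug is given 1 h before adjuvant challenge, then for 21 consecutive days; controls receive methyl cellulose. Left (1°) and right (2°) hind paw volumes are measured by plethysmograph.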

[6] = test system: Rattus norvegicus; assay: Tested in vivo for antiinflammatory activity against chronic adjuvant arthritic rat by prophylactic inhibition 1 degree paw after peroral administration of 9 mg/kg of dose; format: functional; details: route oral; how it was run: as §2
[7] = test system: Rattus norvegicus; assay: In vivo antiinflammatory activity against rats by RPAR(reverse passive Arthus reaction) synovitis method; format: functional; set-up: concentration or dose not given beside the values
How it was run: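 Lewis rats, oral drug or placebo 1 h before iv BSA (2.28 mg in saline), then intraarticular rabbit anti-BSA (0.54 mg) into one knee and saline into the other, under light anesthesia. Second oral dose at 3 h; the total of both doses is the calculated dose. About 17 h after induction, subpatellar tissue with synovium is excised and weighed. Response is antibody-minus-saline knee weight, tested by analysis of variance.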

[8] = test system: Rattus norvegicus; assay: Compound was tested in vivo against chronic adjuvant arthritic rat by prophylactic inhibition 2 degree paw. Relative potency with respect to (8-Benzyl-5-hydroxy-1,3-dimethyl-6-propyl-1H,8H-1,3,4b,8,9-pentaaza-fluorene-2,4,7-trione); format: functional
[9] = test system: Rattus norvegicus; assay: Compound was tested for intestinal Ulcerogenic effect in rats at a dose of 10 mg/kg; format: functional
How it was run: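 Normal fed rats were gavaged once daily for three consecutive days at 10–300 mg/kg and killed 24 h after the last dose. Intestines were examined for ulcers, recording incidence per group of 8 and a lesion score (±SE).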

[10] = species: Rattus norvegicus; assay: Antiinflammatory activity on the development of collagen II arthritis in rats, measured based on animals positive for arthritis by the presence of bone lesions; format: functional; how it was run: as §1
[11] = test system: Rattus norvegicus; assay: Antiinflammatory activity on the development of collagen II arthritis in rats, measured based on animals positive for arthritis by the presence of paw edema; format: functional; how it was run: as §1
[12] = test system: Rattus norvegicus; assay: Compound was tested in vivo for antiinflammatory activity against chronic adjuvant arthritic rat by prophylactic inhibition 2 degree paw after peroral administration of 36 mg/kg of dose; details: po

Row | SMILES | inhibition [1] | inhibition [2] [%] | Antibody titer [3] | Inhibition [4] [%] | inhibition in vivo at 9 mg/kg [5] [%] | inhibition in vivo at 9 mg/kg [6] [%] | Inhibition [7] [%] | Relative potency [8] | Ulcer incidence [9] [number/group] | Positive [10] [%] | Positive [11] [%] | inhibition in vivo at 36 mg/kg [12] [%]
1 | CC(C)=CCc1c(O)n(Cc2ccccc2)c2nc3c(c(=O)n(C)c(=O)n3C)n2c1=O | 17% and 22% | 92 | 10.9 | 10.1 | 76 | 30 | 26 | 3.1 and 4.3 | 0 | 40 | 46.7 | 
2 | CC(C)=CCc1c(O)n(Cc2ccc(F)cc2)c2nc3c(c(=O)n(C)c(=O)n3C)n2c1=O | 21% and 22% | 93 | 8.4 | 80.6 | 35 | 22 | 29 | 4.8 |  | 14.3 | 21.4 | 69
3 | CCCc1c(O)n(Cc2ccc(F)cc2)c2nc3c(c(=O)n(C)c(=O)n3C)n2c1=O | 0% and 8% | 36 | 6.6 | 54.9 | 49 | 42 | 53 | 1.2 | 0 | 18.8 | 31.3 | 67
